The test system of experiment [1] is Canis familiaris. Put plainly: Percent change in forelimb vascular resistance (FVR) after beta-blockade in anesthetized dogs 0.01 mg/kg. It counts as functional, Canis lupus familiaris. In a few lines: (§1)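 Anesthetized dogs given β-adrenoceptor blockade (nadolol, 1 mg/kg iv) before the test agent. Drug dissolved in saline or dilute HCl/NaOH and given iv as cumulative 1-min doses, 10–30 min apart. Forelimb vascular resistance recorded as percent change from control. Values are mean ± SEM (n = 4-5) or the mean of two determinations, with significance set at p < 0.05.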

For experiment [2], the system named is Canis familiaris. Put plainly: (§2) Percent change in mean arterial blood pressure (MABP) before beta-blockade in anesthetized dogs at 0.03 mg/kg. The class given is functional, Canis lupus familiaris. In short, it runs like this:
(§3)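 Anesthetized dogs: 30 min control recording before dosing. Drug dissolved in 0.9% saline or dilute HCl or NaOH (0.1 or 1.0 N), then made to volume with saline. Given iv (0.1 mL/kg over 1 min), cumulative doses at half-log intervals, 10–30 min between doses to reach steady state. One compound per animal. Inotropy taken as change in LV dP/dtmax from preceding baseline. Values are mean ± SEM or the mean of two experiments.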

Experiment [3] has as its system Canis familiaris. Put plainly: Percent change in total peripheral resistance (TPR) before beta-blockade in anaesthetized dogs at 0.11 mg/kg. The class given is functional, Canis lupus familiaris. In short, it runs like this: as §3
Experiment [4] concerns Canis familiaris. Put plainly: (§4) Percent change in heart rate (HR) before beta-blockade in anesthetized dogs at 0.11 mg/kg. The class given is functional, Canis lupus familiaris. In short, it runs like this:
as §3

The test system of experiment [5] is Canis familiaris. Put plainly: (§5) Percent change in total peripheral resistance (TPR) before beta-blockade in anesthetized dogs at 0.03 mg/kg. It counts as functional, Canis lupus familiaris. In a few lines:
as §3

Experiment [6] has as its system Canis familiaris. Put plainly: Percent change in myocardial contractility (LV dp/dt) before beta-blockade in anesthetized dogs at 0.11 mg/kg. It counts as functional, Canis lupus familiaris, Myocardium. In short, it runs like this: as §3
The subject of experiment [7] is Canis familiaris. Put plainly: (§6) Percent change in heart rate (HR) before beta-blockade in anesthetized dogs at 0.03 mg/kg. The class given is functional, Canis lupus familiaris. In short, it runs like this:
as §3

Experiment [8] has as its system Canis familiaris. The experiment is described as §4. It counts as functional, Canis lupus familiaris. In short, it runs like this:
as §3
This is another data set of the same source.

The test system of experiment [9] is Canis familiaris. Put plainly: (§7) Percent change in total peripheral resistance (TPR) before beta-blockade in anesthetized dogs at 0.01 mg/kg. The class given is functional, Canis lupus familiaris. In short, it runs like this: as §3
Experiment [10] has as its system Canis familiaris. Put plainly: (§8) Percent change in forelimb vascular resistance (FVR) after beta-blockade in anesthetized dogs 0.03 mg/kg. The class given is functional, Canis lupus familiaris. In a few lines:
as §1

The test system of experiment [11] is Canis familiaris. Put plainly: Percent change in forelimb vascular resistance (FVR)in anesthetized dogs after beta-blockade at 0.01 mg/kg. The class given is functional, Canis lupus familiaris. In short, it runs like this:
as §1

The test system of experiment [12] is Canis familiaris. Described as §5. The class given is functional, Canis lupus familiaris. In short, it runs like this: as §3
The source holds these as a separate data set.

Experiment [13] concerns Canis familiaris. Put plainly: (§9) Percent change in forelimb vascular resistance (FVR) after beta-blockade in anesthetized dogs 0.11 mg/kg. It counts as functional, Canis lupus familiaris. In short, it runs like this:
as §1

Experiment [14] has as its system Canis familiaris. Put plainly: Percent change in total peripheral resistance (TPR) before beta-blockade in anesthetized dogs at 0.11 mg/kg. It counts as functional, Canis lupus familiaris. In a few lines: as §3
In experiment [15] the test system is Canis familiaris. Put plainly: (§10) Percent change in heart rate (HR) before beta-blockade in anesthetized dogs at 0.01 mg/kg. The class given is functional, Canis lupus familiaris. In a few lines: as §3
Experiment [16] relates to Canis familiaris. Put plainly: (§11) Percent change in myocardial contractility (LV dp/dt) before beta-blockade in anesthetized dogs at 0.01 mg/kg. It counts as functional, Canis lupus familiaris, Myocardium. In a few lines:
as §3

The test system of experiment [17] is Canis familiaris. Put plainly: Positive inotropic effects in anesthetized dogs. The class given is functional. Particulars: Canis lupus familiaris. In a few lines: as §3
Experiment [18] relates to Canis familiaris. The description is as §7. It counts as functional, Canis lupus familiaris. In short, it runs like this:
as §3
This is another data set of the same source.

Experiment [19] deals with Canis familiaris. Put plainly: (§12) Percent change in mean arterial blood pressure (MABP) before beta-blockade in anesthetized dogs at 0.11 mg/kg. The class given is functional, Canis lupus familiaris. In a few lines: as §3
The subject of experiment [20] is Canis familiaris. The description is as §11. It counts as functional, Canis lupus familiaris, Myocardium. In a few lines:
as §3
This is another data set of the same source.

The subject of experiment [21] is Canis familiaris. Put plainly: (§13) Percent change in mean arterial blood pressure (MABP) before beta-blockade in anesthetized dogs at 0.01 mg/kg. It counts as functional, Canis lupus familiaris. In short, it runs like this: as §3
Experiment [22] concerns Canis familiaris. The experiment is described as §10. The class given is functional, Canis lupus familiaris. In short, it runs like this: as §3
The source holds these as a separate data set.

Experiment [23] deals with Canis familiaris. The experiment is described as §8. It counts as functional, Canis lupus familiaris. In short, it runs like this:
as §1
This is another data set of the same source.

The next experiment deals with Phosphodiesterase 3 (Homo sapiens, UniProt Q14432+Q13370). Put plainly: Inhibition of cardiac PDE 3 (phosphodiesterase III). The class given is protein assay, Canis lupus familiaris.
In experiment [24] the test system is Canis familiaris. The description is as §6. The class given is functional, Canis lupus familiaris. In a few lines:
as §3
This is another data set of the same source.

The test system of experiment [25] is Canis familiaris. The experiment is described as §13. The class given is functional, Canis lupus familiaris. In short, it runs like this:
as §3
This is another data set of the same source.

Experiment [26] has as its system Canis familiaris. The experiment is described as §12. The class given is functional, Canis lupus familiaris. In a few lines:
as §3
The source holds these as a separate data set.

For experiment [27], the system named is Canis familiaris. The experiment is described as §2. It counts as functional, Canis lupus familiaris. In short, it runs like this: as §3
This is another data set of the same source.

For experiment [28], the system named is Canis familiaris. Described as §9. The class given is functional, Canis lupus familiaris. In short, it runs like this: as §1
The source holds these as a separate data set.

In experiment [29] the test system is Canis familiaris. Put plainly: Cardiovascular effects in anesthetized dogs. It counts as functional. Particulars: Canis lupus familiaris. In short, it runs like this: as §3
In experiment [30] the test system is Canis familiaris. Put plainly: Effective dose in anesthetized dogs. The class given is functional. The note with it: Canis lupus familiaris. In a few lines: as §3
For experiment [31], the system named is Canis familiaris. Put plainly: Percent change in myocardial contractility (LV dp/dt) before beta-blockade in anesthetized dogs at 0.03 mg/kg. The class given is functional, Canis lupus familiaris, Myocardium. In a few lines:
as §3

“And” between values parts separate entries of the source, which are not always exact repeats. Equal values may be shown once.

Take `O=C1CC2Cc3cc(-n4ccnc4)ccc3C2=NN1` (stereo not drawn): the “Change in FVR” value with Canis familiaris [1] is -7.5%; in the experiment on Canis familiaris [10], -1.5%; in the experiment with Canis familiaris [11], -1.5%; in the experiment on Canis familiaris [13] it was -31%; in the experiment on Canis familiaris [23] it was -22.5%; in the experiment on Canis familiaris [28], -34.5%. For the same molecule, the “Change in MABP” value is recorded as -7% in the experiment with Canis familiaris [2]; -18% in the experiment with Canis familiaris [19]; 0% in the experiment on Canis familiaris [21]; -2% in the experiment on Canis familiaris [25]; -18% with Canis familiaris [26]; -3% with Canis familiaris [27]. Also, the “Change in TPR” value in the experiment with Canis familiaris [3] is listed as -33.5%; with Canis familiaris [5] it was -22.5%; in the experiment with Canis familiaris [9], -8.5%; in the experiment on Canis familiaris [12], -23%; in the experiment with Canis familiaris [14] it was -39%; in the experiment on Canis familiaris [18] it was -12%. Further, the “Change in heart rate” value in the experiment with Canis familiaris [4] was 12%; in the experiment on Canis familiaris [7], 2%; with Canis familiaris [8] it was 5%; in the experiment with Canis familiaris [15], 3%; in the experiment on Canis familiaris [22] it was 0%; in the experiment on Canis familiaris [24], 4%. Besides, the “Change in LV dp/dt” value was 106% and 57% in the experiment on Canis familiaris [6]; 11% in the experiment on Canis familiaris [16]; 18% in the experiment on Canis familiaris [20]. Besides, the ED50 in the experiment with Canis familiaris [17] is 0.023 mg/kg. Also, on Phosphodiesterase 3, the IC50 was found to be 1.8 µM.

In the experiment with Canis familiaris [29], `CCC(=O)Nc1ccc2c(c1)CC1CC(=O)NN=C21` (stereo not drawn) gave an ED50 of 0.0104 mg/kg.

As for `Oc1cc2c(nn1)-c1ccc(-n3ccnc3)cc1C2`, the IC50 against Phosphodiesterase 3 was found to be 1.6 µM.

In the case of `CN1N=C2c3ccc(-n4ccnc4)cc3CC2CC1=O` (stereo not drawn), the ED50 in the experiment on Canis familiaris [30] is 1 mg/kg.

With `CC1CC(O)=NN=C1c1ccc(-n2ccnc2)cc1` (stereo not drawn) [CI-930], the “Change in MABP” value with Canis familiaris [2] is listed as -7.5%; with Canis familiaris [27] it was -5%. In addition, the “Change in heart rate” value in the experiment on Canis familiaris [7] is listed as 7%; with Canis familiaris [24] it was 11%. This molecule registered an ED50 in the experiment on Canis familiaris [17] of 0.013 mg/kg. Further, in the experiment on Canis familiaris [31], the “Change in LV dp/dt” value was 76% and 47%.

One may read the ED50 as the dose at which the effect has come halfway, by size or by number of responders. The low end stands for greater potency, the high end for weaker potency. A word on the IC50: it is the point on the concentration scale where inhibition reaches its midpoint. A higher IC50 goes with weaker potency.

Values taken from ChEMBL document CHEMBL1123260 (J Med Chem, 1986).
